The values below come from ChEMBL document CHEMBL1143078, “Synthesis and anti-Helicobacter pylori activity of 5-(nitroaryl)-1,3,4-thiadiazoles with certain sulfur containing alkyl side chain” (Bioorg Med Chem Lett, 2008).

Experiment [1] relates to Staphylococcus epidermidis. Kind of experiment: Antibacterial activity against Staphylococcus epidermidis ATCC 12228 after 18 hrs by serial dilution method. Type of experiment: functional. The conditions noted are these: ATCC 12228, 18 h. In a few lines: (§1)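 Agar dilution MIC. Compound stock diluted with water, then serially doubled in melted Mueller–Hinton agar to 64, 32, 16 and 8 µg/mL. Plates inoculated with 1-5 × 10^4 CFU and incubated 18 h at 37 °C. MIC is the lowest concentration giving no visible growth.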

Another experiment deals with Aspergillus niger. Description: Antifungal activity against Aspergillus niger PTCC 5012 after 72 hrs by agar dilution method. The class given is functional. In outline:
(§2)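 Agar dilution on Sabouraud dextrose agar. Compound stocks in DMSO. Inocula about 10^5 CFU/mL from log-phase broth cultures. Plates run in triplicate at 30 °C: about 24–48 h for yeasts, about 72 h for moulds, about 168 h for dermatophytes. MIC is the lowest concentration with no visible growth on the plate.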
For orientation: Agar dilution tests growth on a series of plates holding different concentrations.

The subject of a further experiment is Candida albicans. Kind of experiment: Antifungal activity against Candida albicans PTCC 5027 after 72 hrs by agar dilution method. Type of experiment: functional.
The subject of experiment [2] is Helicobacter pylori. Description: Antibacterial activity against Helicobacter pylori isolate assessed as inhibition zone diameter at 16 ug/disk after 3-5 days by paper disk diffusion assay. The class given is functional. In outline:
(§3)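 Filter-paper disk diffusion (6 mm disks), with the compound applied in 40 µL methanol and dried. Disks placed on Mueller–Hinton agar with 7% defibrinated horse blood, inoculated with 48 h H. pylori clinical-isolate suspension at 2 McFarland (10^7-10^8 CFU/mL). Incubated 3–5 days at 37 °C microaerophilically (5% O2, 15% CO2, 80% N2). Mean inhibition-zone diameter (mm) from triplicates.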
(In general: A growth-free zone around the sample is the usual read-out of agar diffusion tests.)

The subject of experiment [3] is Helicobacter pylori. Description: Antibacterial activity against Helicobacter pylori isolate assessed as inhibition zone diameter at 0.5 ug/disk after 3-5 days by paper disk diffusion assay. Type of experiment: functional. In outline:
as §3

The subject of experiment [4] is Helicobacter pylori. Description: Antibacterial activity against metronidazole-resistant Helicobacter pylori assessed as inhibition zone diameter at 8 ug/disk after 3-5 days by paper disk diffusion assay. Type of experiment: functional. In a few lines:
(§4)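 Filter paper disks (6 mm) loaded with compound in 40 μL methanol, dried, placed on Mueller–Hinton agar with 7% defibrinated horse blood pre-inoculated with H. pylori suspension (2 McFarland, 10⁷-10⁸ CFU/mL; 48 h cultures checked for coccoid forms); incubated microaerophilically (5% O2, 15% CO2, 80% N2) at 37 °C for 3–5 days; mean inhibition zone diameter (mm) of triplicates.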

Experiment [5] deals with Helicobacter pylori. Kind of experiment: Antibacterial activity against metronidazole-sensitive Helicobacter pylori assessed as inhibition zone diameter at 16 ug/disk after 3-5 days by paper disk diffusion assay. Type of experiment: functional. In outline:
as §4

In experiment [6] the test system is Helicobacter pylori. Kind of experiment: Antibacterial activity against Helicobacter pylori isolate assessed as inhibition zone diameter at 4 ug/disk after 3-5 days by paper disk diffusion assay. Type of experiment: functional. In outline:
as §3

The nature of experiment [7]: Cytotoxicity against mouse NIH/3T3 cells after 72 hrs by MTT assay. The class given is cell-based. The conditions noted are these: NIH3T3, 72 h. In a few lines: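 NIH/3T3 mouse fibroblasts in exponential phase trypsinized and seeded at 5×10^4 cells/mL, then given serially diluted compound in triplicate and incubated 72 h. MTT (5 mg/mL solution) added for 1 h, formazan dissolved in DMSO, absorbance read at 492 nm. IC50 calculated from dose-response curves versus untreated controls, as mean ± SD of triplicates.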
(In general: Tetrazolium assays rely on reduction of a dye to a coloured formazan, in cell work by metabolically active cells.)

Experiment [8] relates to Helicobacter pylori. Description: Antibacterial activity against metronidazole-sensitive Helicobacter pylori assessed as inhibition zone diameter at 32 ug/disk after 3-5 days by paper disk diffusion assay. Type of experiment: functional. In a few lines: as §3
For experiment [9], the system named is Helicobacter pylori. Kind of experiment: Antibacterial activity against Helicobacter pylori isolate assessed as inhibition zone diameter at 1 ug/disk after 3-5 days by paper disk diffusion assay. Type of experiment: functional. In outline: as §3
The subject of experiment [10] is Helicobacter pylori. Description: Antibacterial activity against Helicobacter pylori isolate assessed as inhibition zone diameter at 32 ug/disk after 3-5 days by paper disk diffusion assay. Type of experiment: functional. In a few lines:
as §3

Another experiment relates to Saccharomyces cerevisiae. Kind of experiment: Antifungal activity against Saccharomyces cerevisiae PTCC 5177 after 72 hrs by agar dilution method. The class given is functional.
The test system of experiment [11] is Helicobacter pylori. Kind of experiment: Antibacterial activity against Helicobacter pylori isolate assessed as inhibition zone diameter at 8 ug/disk after 3-5 days by paper disk diffusion assay. The class given is functional. In outline: as §3
The test system of another experiment is Klebsiella pneumoniae. Kind of experiment: Antibacterial activity against Klebsiella pneumoniae ATCC 10031 after 18 hrs by serial dilution method. Type of experiment: functional. Conditions: ATCC 10031, 18 h. In a few lines: as §1
Another experiment has as its system Nannizzia gypsea. Description: Antifungal activity against Microsporum gypseum PTCC 5070 after […] by agar dilution method. Type of experiment: functional. In outline: as §2
The next experiment deals with Escherichia coli. Description: Antibacterial activity against Escherichia coli ATCC 8739 after 18 hrs by serial dilution method. Type of experiment: functional. The conditions noted are these: ATCC 8739, 18 h. In a few lines: as §1
Experiment [12] relates to Helicobacter pylori. Description: Antibacterial activity against metronidazole-resistant Helicobacter pylori assessed as inhibition zone diameter at 32 ug/disk after 3-5 days by paper disk diffusion assay. The class given is functional. In a few lines:
as §4

Another experiment concerns Staphylococcus aureus. Kind of experiment: Antibacterial activity against Staphylococcus aureus ATCC 6538P after 18 hrs by serial dilution method. Type of experiment: functional. In outline:
as §1

Experiment [13] has as its system Helicobacter pylori. Kind of experiment: Antibacterial activity against metronidazole-resistant Helicobacter pylori assessed as inhibition zone diameter at 16 ug/disk after 3-5 days by paper disk diffusion assay. The class given is functional. In a few lines: as §4
Experiment [14] relates to Helicobacter pylori. Description: Antibacterial activity against metronidazole-sensitive Helicobacter pylori assessed as inhibition zone diameter at 8 ug/disk after 3-5 days by paper disk diffusion assay. The class given is functional. In a few lines: as §3
Experiment [15] concerns Helicobacter pylori. Description: Antibacterial activity against Helicobacter pylori isolate assessed as inhibition zone diameter at 2 ug/disk after 3-5 days by paper disk diffusion assay. Type of experiment: functional. In a few lines:
as §3

In brackets after ≈: the same amount, converted by molar mass. Bounds are passed on as bounds.

As a reminder, the MIC is the lowest concentration found to suppress growth. A lower MIC goes with a more susceptible organism. As a reminder, the IC50 is the point on the concentration scale where inhibition reaches its midpoint. Low readings indicate greater potency in that assay, high ones weaker potency in that assay. For the compound `CCS(=O)(=O)CCSc1nnc(-c2ccc([N+](=O)[O-])o2)s1`, the minimum inhibitory concentration (MIC) in [1] was 32 µg/mL (≈ 91.6 µM); with Aspergillus niger it was over 32 µg/mL; against Candida albicans, over 32 µg/mL; with Saccharomyces cerevisiae, over 32 µg/mL; with Klebsiella pneumoniae it was over 32 µg/mL; with Nannizzia gypsea it was over 32 µg/mL. Also, the minimal inhibitory concentration (MIC) with Escherichia coli and in the experiment on Staphylococcus aureus was over 32 µg/mL throughout. Also, the Activity was determined as 33.1 mm in the experiment on Helicobacter pylori [2]; 6.6 mm with Helicobacter pylori [3]; 29 mm in the experiment with Helicobacter pylori [4]; 43 mm in the experiment with Helicobacter pylori [5]; 23.5 mm in the experiment on Helicobacter pylori [6]; 46 mm in the experiment on Helicobacter pylori [8]. Further, the Activity with Helicobacter pylori [9] is on record as 12.6 mm; in the experiment with Helicobacter pylori [10], 36.5 mm; in the experiment on Helicobacter pylori [11], 29.1 mm; with Helicobacter pylori [12] it was 41 mm; in the experiment with Helicobacter pylori [13], 34 mm; with Helicobacter pylori [14] it was 37 mm. Moreover, the Activity in the experiment on Helicobacter pylori [15] was found to be 18.3 mm. In experiment [7], this compound had a half-maximal inhibitory concentration (IC50) of 4.2 µg/mL (≈ 12 µM).
For `CCS(=O)(=O)CCSc1nnc(-c2ccc([N+](=O)[O-])s2)s1`, the minimum inhibitory concentration (MIC) in experiment [1] is 32 µg/mL (≈ 87.6 µM); in the experiment on Aspergillus niger, over 32 µg/mL; with Candida albicans it was over 32 µg/mL; against Saccharomyces cerevisiae it was over 32 µg/mL; in the experiment on Klebsiella pneumoniae, over 32 µg/mL; against Nannizzia gypsea, over 32 µg/mL. In addition, the minimal inhibitory concentration (MIC) in the experiment on Escherichia coli and in the experiment with Staphylococcus aureus was over 32 µg/mL in each case. The Activity is reported as 46.7 mm in the experiment with Helicobacter pylori [2]; 18.2 mm in the experiment on Helicobacter pylori [3]; over 50 mm with Helicobacter pylori [5]; 37.5 mm in the experiment on Helicobacter pylori [6]; over 50 mm in the experiment on Helicobacter pylori [8]; 24.9 mm in the experiment with Helicobacter pylori [9]. The Activity was 47.6 mm in the experiment on Helicobacter pylori [10], 44.2 mm in the experiment on Helicobacter pylori [11], over 50 mm in the experiment with Helicobacter pylori [14] and 31.9 mm with Helicobacter pylori [15]. Also, the IC50 in experiment [7] worked out at 11.6 µg/mL (≈ 31.7 µM).
Regarding `CCSCCSc1nnc(-c2ccccc2[N+](=O)[O-])s1`, the minimal inhibitory concentration (MIC) was 32 µg/mL (≈ 97.7 µM) in experiment [1]; over 32 µg/mL with Aspergillus niger; over 32 µg/mL in the experiment on Candida albicans; over 32 µg/mL in the experiment on Saccharomyces cerevisiae; over 32 µg/mL against Klebsiella pneumoniae; over 32 µg/mL in the experiment on Nannizzia gypsea. The minimum inhibitory concentration (MIC) in the experiment with Escherichia coli and with Staphylococcus aureus was over 32 µg/mL in each case. Moreover, the Activity with Helicobacter pylori [5], in the experiment with Helicobacter pylori [8] and in the experiment on Helicobacter pylori [14] was 6 mm each time.
Turning to `CCS(=O)(=O)CCSc1nnc(-c2ccccc2[N+](=O)[O-])s1`, the minimum inhibitory concentration (MIC) is 32 µg/mL (≈ 89 µM) in [1]; over 32 µg/mL against Aspergillus niger; over 32 µg/mL against Candida albicans; over 32 µg/mL against Saccharomyces cerevisiae; over 32 µg/mL in the experiment on Klebsiella pneumoniae; over 32 µg/mL in the experiment with Nannizzia gypsea. Also, the MIC in the experiment with Escherichia coli and against Staphylococcus aureus was over 32 µg/mL in each case. Further, the Activity in the experiment with Helicobacter pylori [5] was 9 mm; in the experiment on Helicobacter pylori [8], 15 mm; with Helicobacter pylori [12], 13 mm; with Helicobacter pylori [14], 6 mm.
As to `CC1(C)S[C@@H]2[C@H](NC(=O)[C@H](N)c3ccc(O)cc3)C(=O)N2[C@H]1C(=O)O` [AMOXICILLIN], the Activity in the experiment on Helicobacter pylori [9] was 24.5 mm.
With `Cc1ncc([N+](=O)[O-])n1CCO` [METRONIDAZOLE], the Activity amounted to 18.4 mm with Helicobacter pylori [2]; 6 mm in the experiment on Helicobacter pylori [3]; 11 mm with Helicobacter pylori [4]; 23 mm in the experiment with Helicobacter pylori [5]; 8.75 mm in the experiment on Helicobacter pylori [6]; 27 mm in the experiment with Helicobacter pylori [8]. Further, the Activity amounted to 6 mm in the experiment with Helicobacter pylori [9]; 20.7 mm in the experiment with Helicobacter pylori [10]; 16.3 mm in the experiment with Helicobacter pylori [11]; 14 mm in the experiment with Helicobacter pylori [12]; 12 mm with Helicobacter pylori [13]; 18 mm in the experiment with Helicobacter pylori [14]. In addition, the Activity with Helicobacter pylori [15] is recorded as 7.5 mm.
